TRPC4 act = activators of mouse TRPC4 channel, primary screen, Fluo4 calcium, HEK293 TRPC4beta/mu-opioid cells. Short transient receptor potential channel 4 (Mus musculus), Q9QUQ5. Fluo4 calcium fluorescence; hits give high values. B-score at 10 µM. actives 0.49% (n = 310,000);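 active = B-score above 5 SD of library B-scores, and initial fluorescence ratio not above library mean plus 5 SD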;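 also: positive B-score marks a calcium rise read as TRPC4 activation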
Target sequence (Q9QUQ5 whole entry, looked up): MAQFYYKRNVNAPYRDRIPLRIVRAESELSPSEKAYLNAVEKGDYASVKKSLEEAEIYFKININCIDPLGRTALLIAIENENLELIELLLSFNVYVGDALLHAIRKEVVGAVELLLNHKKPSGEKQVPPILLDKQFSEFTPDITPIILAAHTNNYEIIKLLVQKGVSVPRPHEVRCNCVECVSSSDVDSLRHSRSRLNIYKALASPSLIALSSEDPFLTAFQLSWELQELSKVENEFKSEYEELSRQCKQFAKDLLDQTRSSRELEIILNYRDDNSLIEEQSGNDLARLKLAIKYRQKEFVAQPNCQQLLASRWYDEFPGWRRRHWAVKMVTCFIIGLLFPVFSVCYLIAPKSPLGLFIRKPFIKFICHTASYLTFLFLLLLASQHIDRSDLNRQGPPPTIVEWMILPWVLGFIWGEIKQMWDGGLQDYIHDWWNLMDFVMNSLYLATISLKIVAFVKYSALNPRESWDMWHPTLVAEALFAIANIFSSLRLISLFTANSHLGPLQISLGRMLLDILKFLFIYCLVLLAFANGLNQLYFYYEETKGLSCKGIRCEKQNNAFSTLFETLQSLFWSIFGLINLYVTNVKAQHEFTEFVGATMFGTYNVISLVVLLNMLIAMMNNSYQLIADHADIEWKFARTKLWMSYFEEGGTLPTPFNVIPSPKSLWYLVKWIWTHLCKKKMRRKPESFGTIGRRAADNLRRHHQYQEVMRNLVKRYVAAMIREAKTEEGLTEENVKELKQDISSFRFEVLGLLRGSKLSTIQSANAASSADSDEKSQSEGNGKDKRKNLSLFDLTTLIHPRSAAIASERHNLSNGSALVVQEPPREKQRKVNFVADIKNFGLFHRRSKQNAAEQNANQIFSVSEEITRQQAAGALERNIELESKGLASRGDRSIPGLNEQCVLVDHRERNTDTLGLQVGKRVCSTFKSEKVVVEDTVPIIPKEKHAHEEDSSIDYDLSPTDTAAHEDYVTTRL
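System: HEK293 cells stably co-expressing mouse TRPC4beta and mu-opioid receptor; Schedule: Fluo4 dye loading 45 min at room temperature, 110 s recording; Detection: Fluo4 fluorescence, kinetic; Evaluation: B-scored integrated calcium fluorescence ratio; Controls: buffer (low) and maximal DAMGO (high).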
Kir21 inh = inhibitors of mouse Kir2.1 inward-rectifier potassium channel; HEK293-Kir2.1, FluxOR thallium flux fluorescence; hits give low values; B-score at 10 µM; actives 0.85% (n = 310,000);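 active = fluorescence ratio B-score at or below minus 3 SD of library scores, with starting-brightness B-score within 2 SD, cut at about -4.2 in these data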;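 also: channel flux triggered by added potassium and thallium sulfate stimulus; B-score of peak minus minimum fluorescence over baseline after thallium stimulus; more negative B-score means stronger Kir2.1 block with less thallium influx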
TRPC4 potent = positive allosteric modulators of TRPC4, primary screen, cell-based, mouse TRPC4beta, HEK293 mu-opioid, Fluo-4 calcium; actives 0.42% (n = 310,000); DAMGO EC20, Fluo-4 Ca2+ flux; hits give high values; AID 2227, 2009; B-score at 10 µM;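 active = B-score of calcium response area above 5 SD of library B-scores, with initial fluorescence ratio within 5 SD of library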
TRPC6 inh = mouse TRPC6 channel inhibitors, primary screen, cell-based, HEK293, membrane potential dye; Short transient receptor potential channel 6 (Mus musculus), Q61143; ACh-evoked depolarization; hits give low values; B-score at 10 µM; actives 1.1% (n = 310,000); AID 2553, 2010;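 active = B-score under library mean minus 3 SD, initial fluorescence not abnormally high, positive integrated signal ratio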;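 also: B-score derived from integrated fluorescence ratio over the kinetic read; more negative B-score means stronger inhibition of depolarization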
TRPC6 activator = mouse TRPC6 channel activators, primary screen, cell-based, HEK293, membrane potential dye | Short transient receptor potential channel 6 (Mus musculus), Q61143 | HEK293-TRPC6 membrane potential dye fluorescence; hits give high values | B-score at 10 µM | actives 0.13% (n = 310,000);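 active = B-score of the integrated fluorescence ratio above library mean plus 3 SD, and starting fluorescence ratio within library mean plus 5 SD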;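 also: higher score means more depolarization so channel activation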
TRPC4 block = inhibitors of mouse TRPC4 channel, primary screen, Fluo4 calcium, HEK293 TRPC4beta/mu-opioid cells; Short transient receptor potential channel 4 (Mus musculus), Q9QUQ5; DAMGO-evoked Fluo4 calcium flux; hits give low values; B-score at 10 µM; actives 0.39% (n = 300,000); AID 2247, 2010;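 active = B-score over 3 SD under the library average, no early fluorescence shift, positive overall ratio signal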
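Assay system: TRPC4beta/mu-opioid receptor HEK293 cell line; compound dosing: single concentration per test compound; detection: Fluo4 Ca2+ flux fluorescence; evaluation: per-well B score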
Large screens that a line does not name were inactive. Rows were chosen to be rich in hits. Some 2.9% of all compounds tested hit in one or more screens of this group.

N#Cc1nc(Cc2cccc3ccccc23)oc1NCCCN1CCOCC1	Kir21 inh -6
CCN(CC)CCN(C(=O)CN1C(=O)c2ccccc2C1=O)c1nc2cc3c(cc2s1)OCO3	TRPC6 inh -8.7
CCCn1c(Nc2cccc(OC)c2)nc2ccccc21	none
CN1C(=O)C(O)(C2CCCCCC2=O)c2ccccc21 (stereo not given)	none
COc1nc(-c2ccccc2Cl)ccc1C#N	TRPC4 block -6
COc1ccc(CC(=O)NCC(c2ccc(OC)cc2)N(C)C)cc1 (stereo not given)	TRPC4 act 216
CC(C)(C)c1ccc(OCC(=O)NNC(=O)CCc2ccccc2)cc1	none
N=c1c(C(=O)NCc2ccc3c(c2)OCO3)cc2c(=O)n3ccccc3nc2n1Cc1cccnc1	none
CCN(CC)CCNC(=O)C1CCN(S(=O)(=O)c2c(C)noc2/C=C/c2ccccc2F)CC1	Kir21 inh -4.6
CN(C)CCN(C)Cc1ccccc1Sc1cccc2ccccc12	Kir21 inh -7.1
CN(CCc1ccccn1)C(=O)Nc1ccc(F)cc1	TRPC4 act 63
Cc1ccccc1C(=O)OC1CCCN(C)C1 (stereo not given)	TRPC4 potent 14
COc1ccc(C[C@H]2CN3C(=NC[C@@H]3Cc3ccccc3)N2C[C@H](C)NC(=O)CCC2CCCCC2)cc1	Kir21 inh -7.33
c1ccc(CSc2nnc(-c3ccco3)n2Cc2ccco2)cc1	none
CN(C)c1ccc(NC(=O)CSc2nnc(-c3ccco3)c(-c3ccco3)n2)cc1	TRPC6 inh -5.05
COCCn1c(SCC(=O)NCCc2ccc(OC)c(OC)c2)nc2c([nH]c3ccccc32)c1=O	TRPC4 potent 11
COC(=O)c1c([N+](=O)[O-])c(OC)c(OC)c(OC)c1[N+](=O)[O-]	none
C/C(=N\NC(=O)c1c(Cl)cnn1C)c1cccnc1	none
Cc1ccc(C(=O)NC(=S)Nc2c(C)ccc3nsnc23)cc1	TRPC4 block -5
C#CCNC(=O)C1=C[C@H](c2csc3ccccc23)C[C@H](OCc2ccc(CO)cc2)O1	TRPC4 act 52
N=c1c(C(=O)NC2CCCC2)cc2c(=O)n3ccccc3nc2n1CC1CCCO1 (stereo not given)	none
Cc1cccc(CN2CCC(C(=O)Nc3ccc(Oc4cccnc4)cc3)CC2)c1	Kir21 inh -4.3
Cc1ccc(C(C)C)c(OCCN2CCc3ccccc3C2)c1	none
COc1ccc(N2CCN(CC(O)COCCOc3ccc(Br)cc3)CC2)cc1 (stereo not given)	Kir21 inh -4.3
CCCCN(CCCC)S(=O)(=O)c1ccc2oc(C(=O)N3CCOCC3)c(C)c2c1	Kir21 inh -4.8
N#CC1=C(SCc2ccccc2)NC(=O)CC1c1ccco1 (stereo not given)	Kir21 inh -9.1
Cc1ccc(C2(O)CN(c3ccccc3)C3=[N+]2CCS3)cc1 (stereo not given)	TRPC4 act 43, TRPC4 block -7
C=CCNC(=O)/C(C#N)=C/c1ccc(SC)cc1	TRPC4 potent 10
CCCCCCCNC(=O)C1(CC2CC(c3ccc(Cl)cc3)=NO2)CCNCC1 (stereo not given)	Kir21 inh -10.2
CN(CC(=O)NCCc1ccc(F)cc1)Cc1cccc(Cl)c1	Kir21 inh -7.32
COc1ccc(-c2nc(-c3ccccc3)c(-c3cccs3)[nH]2)cc1OC	none
CC1(C)Cn2c(nc(=O)c3c2NCN(CCc2ccccc2)C3)S1	none
CC(=O)C(Cc1ccccc1)NC(=O)CN(C)Cc1ccccc1Cl (stereo not given)	Kir21 inh -4.9
CC(C)(C)c1ccc(S(=O)(=O)N2CCN(C3CCCC3)CC2)cc1	none
c1ccc(-c2csc3nnc(SCc4ccc5c(c4)OCCO5)n23)cc1	Kir21 inh -5.2
CCOCCCNCc1cn(-c2ccc(F)cc2F)nc1-c1ccccc1C	TRPC4 act 77
COc1ccc(C2=CSC3=NCCN23)cc1OC	none
O=C(NC1CCN(Cc2ccccc2)CC1)C12CC3CC(CC(C3)C1)C2	TRPC4 act 123
O=C(CCc1ccccc1)Nc1cccc([N+](=O)[O-])c1	none
Cc1cc(C)c(S(=O)(=O)c2cccc(Br)c2C)c(Cl)n1	none
CC1=C(C(=O)OC2CCCC(C)C2)C(c2ccccc2)NC(=O)N1 (stereo not given)	none
COc1ccccc1CC(Cc1nc2ccccc2[nH]1)c1nc2ccccc2[nH]1 (stereo not given)	TRPC4 block -6
O=C(CSc1ccc(-c2ccc(Cl)cc2)nn1)NC1CCCC1	none
c1ccc(CC2CCCNC2)cc1 (stereo not given)	TRPC4 act 90
CC(C)n1c(=N)c(C(=O)NCCc2ccccc2)cc2c(=O)n3ccccc3nc21	TRPC6 inh -10
CCN(C(=O)CCS(=O)(=O)c1cccc2nonc12)c1ccc(F)cc1	none
CCOC(=O)N1CCN(C(=O)c2cn(C)c3ccc(S(=O)(=O)N4CCC(C)CC4)cc3c2=O)CC1	none
Cc1ccc(-c2nc(SCC(=O)Nc3cc(C)on3)c3c(=O)n(C)c(=O)n(C)c3n2)cc1	none
CC(=O)Nc1ccc(OC(=O)c2ccco2)cc1	none
N=c1oc2ccc(Br)cc2cc1C(=O)NCc1ccc(F)cc1	TRPC4 potent 12
O=C(CCn1nnc2ccccc21)OCC(=O)c1ccc(F)cc1	none
Cc1ccccc1OCCNC(=O)/C=C/c1ccccc1	none
COc1ccccc1CNC(=O)C1CCC(CNc2c(N3CCC(C)CC3)c(=O)c2=O)CC1 (stereo not given)	none
CCOc1ccc(/C=N/NC(=O)C(O)c2ccccc2)c(O)c1 (stereo not given)	none
Cc1cc(OCC(=O)NC2CCCCC2)ccc1Cl	TRPC4 potent 27
CSCc1ccc(C(=O)NC(C)c2ccc(-n3ccnc3)cc2)cc1 (stereo not given)	none
CCCCn1c(SCC(=O)c2ccc3c(c2)OCCO3)nnc1-c1ccoc1C	Kir21 inh -5
